pKi: −log10 of the molar value.
Legend:
[1] = target: T1, 5-hydroxytryptamine receptor 1B (Homo sapiens, UniProt P28222); experiment: Displacement of [3H]GR125743 from 5HT1B receptor transfected in CHO cells; type: cell-based
Procedure, shortened: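 Competition binding used a stably transfected CHO cell line expressing 5HT1B receptor. [3H]-GR125743 was the radioligand, and Ki values were derived from displacement.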

[2] = target: T1, 5-hydroxytryptamine receptor 1B; experiment: Antagonist activity at 5HT1B receptor expressed in CHO cells assessed as effect on 5-HT-induced stimulation of [35S]GTP-gamma-S binding at 10 uM; type: functional, cell-based

T1 sequence (P28222 whole entry): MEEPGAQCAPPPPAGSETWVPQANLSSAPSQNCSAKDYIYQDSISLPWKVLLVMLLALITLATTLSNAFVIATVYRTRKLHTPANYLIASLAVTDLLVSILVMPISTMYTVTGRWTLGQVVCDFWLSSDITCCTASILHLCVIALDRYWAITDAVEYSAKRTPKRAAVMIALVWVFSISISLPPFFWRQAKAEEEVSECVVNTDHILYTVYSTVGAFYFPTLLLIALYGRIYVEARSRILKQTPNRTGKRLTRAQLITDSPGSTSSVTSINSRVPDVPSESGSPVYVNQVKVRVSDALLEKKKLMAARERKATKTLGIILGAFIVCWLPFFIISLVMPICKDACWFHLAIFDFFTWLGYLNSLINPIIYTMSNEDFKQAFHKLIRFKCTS

pKi [1]	Intrinsic activity [2]	SMILES
9.05	-34%	COc1cc(N2CCCN(C)CC2)c2[nH]c(C(=O)Nc3ccc(N4CCOCC4)cc3)cc(=O)c2c1
7.52	–	COc1cc(C(=O)Nc2ccc(N3CCOCC3)cc2)nc2c(N3CCN(C)CC3)cc(F)cc12
5.89	–	CNc1cc(C(=O)Nc2ccc(N3CCOCC3)cc2)nc2c(N3CCN(C)CC3)cc(OC)cc12
6.77	–	CCN1CCC(N(CC)c2cc(OC)cc3c(=O)cc(C(=O)Nc4ccc(N5CCOCC5)cc4)[nH]c23)C1 (stereo not given)
6.41	–	COc1cc(N(C)CCN(C)C)c2[nH]c(C(=O)Nc3ccc(N4CCOCC4)cc3)cc(=O)c2c1
7.29	–	COc1cc(N2CCN(C)CC2)c2nc(C(=O)Nc3ccc(N4CCOCC4)cc3)cc(N(C)C)c2c1
8.03	-34%	CN1CCN(c2cc(F)cc3c(=O)cc(C(=O)Nc4ccc(N5CCOCC5)cc4)[nH]c23)CC1
6.53	–	COc1cc(N(C)CCCN(C)C)c2[nH]c(C(=O)Nc3ccc(N4CCOCC4)cc3)cc(=O)c2c1
< 6.00	–	COc1cc(N2CC[C@H](N(C)C)C2)c2[nH]c(C(=O)Nc3ccc(N4CCOCC4)cc3)cc(=O)c2c1
< 6.00	–	COc1cc(N(C)C2CCN(C)C2)c2[nH]c(C(=O)Nc3ccc(N4CCOCC4)cc3)cc(=O)c2c1 (stereo not given)
8.46	-34%	COc1cc(N2CCN(C)CC2)c2[nH]c(C(=O)Nc3ccc(N4CCOCC4)cc3)cc(=O)c2c1
7.46	–	COc1cc(N2CC[C@@H](N(C)C)C2)c2[nH]c(C(=O)Nc3ccc(N4CCOCC4)cc3)cc(=O)c2c1

Reference: ChEMBL document CHEMBL1145529, “Synthesis of novel quinolone and quinoline-2-carboxylic acid (4-morpholin-4-yl-phenyl)amides: a late-stage diversification approach to potent 5HT1B antagonists” (Bioorg Med Chem, 2007)
